The text below walks through data of ChEMBL document CHEMBL1135803, “Design, synthesis, and preliminary pharmacological evaluation of N-acyl-3-aminoglutarimides as broad-spectrum chemokine inhibitors in vitro and anti-inflammatory agents in vivo” (2002).

Molecules are shown by their SMILES. The source made the active and inactive calls. The rule behind the calls is not given here. Peptide text beside a SMILES is read from it.

For the first assay, the system named is THP-1. As to the kind of experiment: Effective dose against monocyte chemoattractant protein-1(MCP-1) induced leukocyte migration of THP-1 cells. The settings on record: Homo sapiens, read-out: ED50 (the source's name). It counts as functional. The method in brief:
(§1)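 Trans-well microtiter migration of human myelomonocytic THP-1 cells toward 25 ng/mL MCP-1 in Gey's balanced salt solution with 1 mg/mL endotoxin-free BSA, no fetal calf serum, 2 h at 37 °C. Compound is in both compartments, DMSO 1% final, tested up to 100 μM. Migrated cells are counted by MTT as % of vehicle-only migration. ED50 is the concentration giving 50% reduction; triplicate determinations.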
On to `CC(C)[C@H](NC(=O)[C@@H](N)Cc1ccc(O)cc1)C(=O)N[C@@H](CCC(N)=O)C(=O)O` (H-Tyr-Val-Gln-OH), for which the EC50 worked out at 25 µM.

With `CC(C)[C@H](NC(=O)[C@H](Cc1c[nH]c2ccccc12)NC(=O)[C@H](CCCCN)NC(=O)[C@H](CCC(N)=O)NC(=O)[C@H](CCCCN)NC(=O)[C@@H]1CCCN1C(=O)[C@H](CC(=O)O)NC(=O)[C@H](C)NC(=O)[C@@H](N)CS)C(=O)N[C@@H](CCC(N)=O)C(=O)O` (H-CADPKQKWVQ-OH), the EC50 came out at 8 µM.

Consider `C=CCCCCCCCCC(=O)N[C@@H](CCC(N)=O)C(=O)NCc1ccccc1`, for which the EC50 was determined as 40 µM.

For the compound `NC(=O)CC[C@H](NC(=O)c1ccccc1)C(=O)NCc1ccccc1`, the EC50 was > 100 µM.

For the compound `CCCCCCCCCCC(=O)N[C@H]1CCC(=O)NC1=O`, the EC50 turned out to be 0.01 µM.

For `CC(C)(C)OC(=O)N[C@@H](CCC(N)=O)C(N)=O`, the EC50 was 45 µM.

On to `CC[C@H](C)[C@H](NC(=O)[C@@H](N)CCC(=O)O)C(=O)N[C@@H](CS)C(=O)N[C@@H](C)C(=O)N[C@@H](CC(=O)O)C(=O)N1CCC[C@H]1C(=O)N[C@@H](CCCCN)C(=O)N[C@@H](CCC(N)=O)C(=O)N[C@@H](CCCCN)C(=O)N[C@@H](Cc1c[nH]c2ccccc12)C(=O)N[C@H](C(=O)N[C@@H](CCC(N)=O)C(=O)O)C(C)C` (H-EICADPKQKWVQ-OH), for which the EC50 was 8 µM.

Take `C=CCCCCCCCCC(=O)N[C@H]1CCC(=O)N(C)C1=O`: the EC50 is 0.033 µM.

For the compound `CCCCCCC(=O)N[C@H]1CCC(=O)NC1=O`, the EC50 was 0.02 µM.

Consider `CC[C@H](C)[C@H](NC(=O)[C@@H](N)CCC(=O)O)C(=O)N[C@@H](CS)C(=O)N[C@@H](C)C(=O)N[C@@H](CC(=O)O)C(=O)N1CCC[C@H]1C(=O)O` (H-EICADP-OH), for which the EC50 is 50 µM.

In the case of `CCCCC(=O)N[C@H]1CCC(=O)NC1=O`, the EC50 stood at 0.033 µM.

As to `CC(C)[C@H](NC(=O)[C@@H](N)Cc1c[nH]c2ccccc12)C(=O)N[C@@H](CC(N)=O)C(=O)O` (H-Trp-Val-Asn-OH), the EC50 is > 100 µM.

Consider `NC(=O)CC[C@H](NC(=O)c1ccccc1)C(=O)O`, for which the EC50 was > 100 µM.

As to `CC(C)[C@H](NC(=O)[C@H](Cc1c[nH]c2ccccc12)NC(=O)[C@H](CCCCN)NC(=O)[C@H](CCC(N)=O)NC(=O)[C@@H](N)CCCCN)C(=O)N[C@@H](CCC(N)=O)C(=O)O` (H-KQKWVQ-OH), the EC50 came out at 6 µM.

Consider `CC(C)(C)OC(=O)N[C@@H](CCC(N)=O)C(=O)NCc1ccccc1`, for which the EC50 is > 100 µM.

For `O=C1CC[C@H](NC(=O)c2ccccc2)C(=O)N1`, the EC50 is > 100 µM.

For the compound `C=CCCCCCCCCC(=O)N[C@@H](CCC(N)=O)C(N)=O`, the EC50 was determined as 15 µM.

In the case of `CC(C)[C@H](N)C(=O)N[C@H](C(=O)N[C@@H](CCC(N)=O)C(=O)O)C(C)C` (H-Val-Val-Gln-OH), the EC50 was > 100 µM.

As for `C=CCCCCCCCCC(=O)N[C@H]1CCCNC1=O`, the EC50 is 0.1 µM.

With `NC(=O)CC[C@H](NC(=O)c1ccccc1)C(N)=O`, the EC50 was > 100 µM.

Regarding `CCCC(CCC)C(=O)N[C@H]1CCC(=O)NC1=O`, the EC50 came to 0.66 µM.

Take `NCCCC[C@H](NC(=O)[C@H](CCC(N)=O)NC(=O)[C@@H](N)CCCCN)C(=O)O`: the EC50 stood at 12 µM.

For the compound `CCCCCCCCC(=O)N[C@H]1CCC(=O)NC1=O`, the EC50 was found to be 0.01 µM.

In the case of `O=C(O)CCCCCCCCC(=O)N[C@H]1CCC(=O)NC1=O`, the EC50 turned out to be 0.066 µM.

A further assay concerns THP-1. Briefly: Effective dose against monocyte chemoattractant protein-1(MCP-1) induced leukocyte migration of THP-1 cells at 100 uM conc.; Inactive. It counts as functional, cell-based. The settings on record: Homo sapiens. The method in brief: as §1
In the case of `CC(C)[C@H](N)C(=O)N[C@@H](Cc1c[nH]c2ccccc12)C(=O)N[C@@H](CCC(N)=O)C(=O)O` (H-Val-Trp-Gln-OH), the NA entry is “inactive”.

Regarding `CC(C)[C@H](NC(=O)[C@H](CCC(N)=O)NC(=O)[C@@H](N)Cc1c[nH]c2ccccc12)C(=O)O` (H-Trp-Gln-Val-OH), the NA entry is “inactive”.

As to `CC(C)[C@H](NC(=O)[C@@H](N)Cc1c[nH]c2ccccc12)C(=O)NCC(=O)O` (H-Trp-Val-Gly-OH), the NA entry is “inactive”.

For `CC(C)[C@H](NC(=O)CN)C(=O)N[C@@H](CCC(N)=O)C(=O)O` (H-Gly-Val-Gln-OH), the NA result is “inactive”.

On to `CC(C)[C@H](NC(=O)[C@@H](N)Cc1c[nH]c2ccccc12)C(=O)N[C@@H](CCCN=C(N)N)C(=O)O` (H-Trp-Val-Arg-OH), for which the NA result was “inactive”.
